The target in assay [1] is Histone deacetylase (HDAC1 and HDAC2) (Homo sapiens, UniProt Q13547+Q92769). Kind of assay: Inhibition of HDAC1/2 in human HeLa cell nuclear extract using Fluor de Lys as substrate after 15 mins by fluorometric analysis. It is filed as protein assay.
In a further assay the target is T1, Histone deacetylase 8 (Homo sapiens, UniProt Q9BY41).
T1 sequence (Q9BY41 whole entry): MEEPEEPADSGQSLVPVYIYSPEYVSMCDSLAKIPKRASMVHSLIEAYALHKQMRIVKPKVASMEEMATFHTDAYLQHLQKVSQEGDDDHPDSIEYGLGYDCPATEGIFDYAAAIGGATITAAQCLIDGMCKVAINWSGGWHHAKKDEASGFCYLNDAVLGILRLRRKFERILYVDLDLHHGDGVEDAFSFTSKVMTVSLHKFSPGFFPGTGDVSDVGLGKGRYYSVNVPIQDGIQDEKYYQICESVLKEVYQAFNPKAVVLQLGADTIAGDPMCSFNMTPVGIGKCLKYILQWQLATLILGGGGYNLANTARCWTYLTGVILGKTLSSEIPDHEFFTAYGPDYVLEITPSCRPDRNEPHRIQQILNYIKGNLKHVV
Kind of assay: Inhibition of HDAC8 in human HeLa cell nuclear extract using Fluor de Lys as substrate after 15 mins by fluorometric analysis.

A further assay has as its system DU-145. Kind of assay: Antiproliferative activity against human DU145 cells after 72 hrs by MTS assay. Conditions: DU-145, 72 h. It counts as functional, cell-based. An outline of the steps:
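DU-145 cells passaged 24 h before dosing and exposed 72 h; compounds from 10 mM DMSO stocks; controls given media with 0.1% DMSO; 37°C, 5% CO2. Viability read by MTS assay, with Trypan Blue staining also used. IC50 from the average of two experiments, each run in triplicate.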

The target of assay [2] is DNA topoisomerase 2-alpha (Homo sapiens) (UniProt P11388). Briefly: Inhibition of topoisomerase 2 in human DU145 cells assessed as stabilization of enzyme-DNA cleavage complex at 130 nM after 72 hrs by immunoblot analysis. It counts as cell-based. Conditions: DU-145. The gist of the method: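 DU-145 cells dosed 30 min or 72 h; controls given 0.1% DMSO. 72 h samples equalized to the 30 min cell count before lysis in 1% sarkosyl. Lysates spun on a CsCl gradient at 31,000 RPM, room temperature, 12 h. Fractions holding Topo II–DNA complexes found by A260, slot-blotted onto nitrocellulose, and immunoblotted for Topo II.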
Sequence of DNA topoisomerase 2-alpha (Homo sapiens) (P11388 whole entry): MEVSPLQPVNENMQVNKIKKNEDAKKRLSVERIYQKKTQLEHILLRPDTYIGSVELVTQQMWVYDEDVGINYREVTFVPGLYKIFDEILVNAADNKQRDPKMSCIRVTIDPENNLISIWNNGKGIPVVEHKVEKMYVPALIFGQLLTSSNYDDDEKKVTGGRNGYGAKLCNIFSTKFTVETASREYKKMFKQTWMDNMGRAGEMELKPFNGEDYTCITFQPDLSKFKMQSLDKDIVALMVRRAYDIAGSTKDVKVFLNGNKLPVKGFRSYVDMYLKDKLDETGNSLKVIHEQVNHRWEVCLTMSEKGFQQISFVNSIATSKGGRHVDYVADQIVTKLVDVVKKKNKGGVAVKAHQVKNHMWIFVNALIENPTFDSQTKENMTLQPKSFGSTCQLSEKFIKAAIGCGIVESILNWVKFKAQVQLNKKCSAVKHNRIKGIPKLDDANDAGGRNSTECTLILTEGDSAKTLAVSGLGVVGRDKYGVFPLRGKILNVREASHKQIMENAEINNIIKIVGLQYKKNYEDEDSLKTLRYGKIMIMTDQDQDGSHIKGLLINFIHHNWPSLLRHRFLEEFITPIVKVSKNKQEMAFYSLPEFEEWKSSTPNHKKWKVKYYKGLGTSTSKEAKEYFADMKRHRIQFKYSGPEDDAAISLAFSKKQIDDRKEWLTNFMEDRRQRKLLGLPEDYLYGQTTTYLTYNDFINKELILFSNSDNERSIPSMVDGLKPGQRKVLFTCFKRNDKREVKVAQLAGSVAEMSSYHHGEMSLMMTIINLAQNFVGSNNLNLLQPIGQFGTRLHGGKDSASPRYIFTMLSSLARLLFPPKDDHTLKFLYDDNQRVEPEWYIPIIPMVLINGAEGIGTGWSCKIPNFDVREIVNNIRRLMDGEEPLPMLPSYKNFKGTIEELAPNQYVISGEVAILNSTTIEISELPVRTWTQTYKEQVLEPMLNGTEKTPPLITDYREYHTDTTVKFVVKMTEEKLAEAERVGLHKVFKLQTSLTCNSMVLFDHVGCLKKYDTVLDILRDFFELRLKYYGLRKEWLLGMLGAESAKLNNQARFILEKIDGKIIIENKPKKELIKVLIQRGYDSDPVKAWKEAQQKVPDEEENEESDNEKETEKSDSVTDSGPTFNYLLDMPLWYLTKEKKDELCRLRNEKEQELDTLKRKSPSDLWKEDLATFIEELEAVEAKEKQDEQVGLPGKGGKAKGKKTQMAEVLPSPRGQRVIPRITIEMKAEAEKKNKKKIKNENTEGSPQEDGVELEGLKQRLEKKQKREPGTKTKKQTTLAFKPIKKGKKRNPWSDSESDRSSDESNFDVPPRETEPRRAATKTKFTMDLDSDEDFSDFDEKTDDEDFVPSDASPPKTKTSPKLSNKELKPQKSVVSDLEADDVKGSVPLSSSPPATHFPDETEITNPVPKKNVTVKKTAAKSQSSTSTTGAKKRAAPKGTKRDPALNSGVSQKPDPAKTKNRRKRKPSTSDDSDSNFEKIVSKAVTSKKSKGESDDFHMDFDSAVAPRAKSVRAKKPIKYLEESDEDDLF

The target of assay [3] is Histone deacetylase (Homo sapiens) (UniProt Q13547+O15379+Q9UBN7+Q92769+Q9UQL6+Q8WUI4+Q9BY41+Q96DB2+P56524+Q9UKV0+Q969S8). Particulars: DU-145, 0.5 to 1 uM.

Molecules are shown by their SMILES. Calls of active or inactive are those of the source. No cut-off for these calls is given here.

As for `COc1cccc2c1C(=O)c1c(O)c3c(c(O)c1C2=O)C[C@@](O)(C(C)=O)C[C@@H]3O[C@H]1C[C@H](NCc2ccc(NC(=O)CCCCCCC(=O)NO)cc2)[C@H](O)[C@H](C)O1`, the IC50 in assay [1] amounted to 64.7 nM; against Histone deacetylase 8, 220 nM; in the assay with DU-145, 130 nM. In addition, the inhibition result in assay [2] and in assay [3] was “Active” in each case.

(Values after ChEMBL document CHEMBL2021781, “Dual targeting of histone deacetylase and topoisomerase II with novel bifunctional inhibitors” (J Med Chem, 2012).)
